The values below come from ChEMBL document CHEMBL2346587, “Design, synthesis, and evaluation of a water-soluble antofine analogue with high antiproliferative and antitumor activity” (Bioorg Med Chem, 2013).

The source made the active and inactive calls. The rule behind the calls is not given here.

The test system of series [1] is A549. Kind of series: Antitumor activity against paclitaxel-resistant human A549 cells xenografted in athymic nu/nu BALB/c mouse assessed as inhibition of tumor growth at 10 mg/kg, ip administered 35 days post-implantation 3 times a week relative to control. It counts as functional. The following applies: 840 h, route intraperitoneal, read-out: TGI. In outline: (§1)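 Female athymic BALB/c nu/nu mice, six weeks old; 2 × 10^6 A549 or A549-Pa cells in 0.1 mL RPMI injected s.c. into right flank on day 0. Dosing began at 95–100 mm3 tumour volume: drug in 1% cremophore in PBS given i.p. three times weekly; controls got vehicle; five mice/group. Tumour volume tracked every 3–5 days; tumours excised and weighed at end; sections immunostained for Ki-67.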

Series [2] concerns A549. Nature of the series: Cytotoxicity against human paclitaxel-resistant A549 cells after 72 hrs by SRB assay. Particulars: A549, 72 h. It counts as functional, cell-based. In outline: (§2)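 SRB growth assay: 5 × 10^3 cells/well exposed to a concentration series for 72 h; fixed in 10% TCA 30 min at 4 °C, stained with 0.4% SRB in 1% acetic acid 30 min, dye dissolved in 10 mM Tris pH 10.0, absorbance at 515 nm. Viability relative to vehicle control; IC50 by non-linear regression; at least three experiments. A549-Pa is a paclitaxel-resistant A549 subline.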

The target of series [3] is T1, ATP-dependent translocase ABCB1 (Homo sapiens, UniProt P08183). Nature of the series: Inhibition of P-gp activity in human paclitaxel-resistant A549 cells assessed as rhodamine 123 accumulation at 200 nM after 72 hrs by FACS analysis (reference value: 14.4 %). Particulars: a549, 72 h, 0.2 µM. It counts as cell-based. Further details: scale not given: the % may be the effect or the level left.

Series [4] has as its system A549. Nature of the series: Antitumor activity against human A549 cells xenografted in athymic nu/nu BALB/c mouse assessed as inhibition of tumor growth at 5 mg/kg, ip administered 35 days post-implantation 3 times a week relative to control. It counts as functional. Particulars: 840 h, route intraperitoneal, read-out: TGI. The method, boiled down: as §1
In series [5] the test system is A549. Nature of the series: human A549 cells assessed as morphological changes at 50 to 400 nM after 24 hrs by inverted phase-contrast microscopy.
Series [6] concerns the target T1, ATP-dependent translocase ABCB1. Kind of series: Inhibition of P-gp activity in human paclitaxel-resistant A549 cells potentiation of 5 uM gefitinib-induced cytotoxicity at 0.1 uM by SRB assay. It counts as cell-based. The following applies: a549, 0.1 µM. The method, boiled down: (§3)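 A549-Pa cells plated at 5 × 10^4 cells/well and co-treated for 48 h with the compound (0–200 nM) plus paclitaxel or gefitinib; growth inhibition by SRB assay. Combination index computed at the 50% inhibition level as CI = D1/(Dx)1 + D2/(Dx)2, comparing combined versus single-agent concentrations.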

The next series has as its system HCT-116. Kind of series: Cytotoxicity against human HCT116 cells after 72 hrs by SRB assay. Particulars: HCT-116, 72 h. It counts as functional, cell-based. In outline: as §2
The test system of series [7] is A549. Nature of the series: Inhibition of AKT/c-myc signaling in human A549 cells assessed as reduction in cyclin E protein expression at 50 to 400 nM after 24 hrs by Western blot analysis. It counts as cell-based. In outline:
(§4)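 A549 cells plated at 3 × 10^5 per 60 mm dish, grown 24 h, then exposed to a concentration series for 24 h. Lysed in boiling SDS sample buffer with NaF and orthovanadate; protein by BCA; 25–50 µg run on 8–15% SDS-PAGE, transferred to PVDF, blocked in 5% milk/PBST, primary antibodies overnight at 4 °C, secondary 1–2 h, ECL detection.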

The subject of another series is Mus musculus. Kind of series: Toxicity in paclitaxel-resistant human A549 cells xenografted athymic nu/nu BALB/c mouse assessed as body weight change at 5 to 10 mg/kg, ip administered 3 times a week. It counts as organism-based. Further details: dose 5-10 mg/kg, route intraperitoneal. Particulars: in vivo. The method, boiled down: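 Six-week-old female BALB/c nu/nu mice received 2 × 10^6 A549-Pa cells in 0.1 mL RPMI subcutaneously in the right flank. Dosing began at 95–100 mm3 tumor volume, with five mice per group randomized. Compound in 1% cremophore/PBS was given intraperitoneally three times weekly; controls received equal vehicle volume. Body weight and overt toxicity were monitored.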

In series [8] the target is T1, ATP-dependent translocase ABCB1. Nature of the series: Inhibition of P-gp activity in human paclitaxel-resistant A549 cells assessed as rhodamine 123 accumulation at 50 nM after 72 hrs by FACS analysis (reference value: 14.4 %). It counts as cell-based. Further details: scale not given: the % may be the effect or the level left. Particulars: a549, 72 h, 0.05 µM.
Series [9] deals with TCF4/beta-catenin (Homo sapiens) (UniProt P35222+Q9NQB0). Nature of the series: Inhibition of transcription activity of […]/TCF4 (unknown origin) expressed in HEK293 cells after 24 hrs by luciferase reporter gene assay. It counts as cell-based. The method, boiled down: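 HEK293 cells were co-transfected for 24 h with 100 ng TOPflash β-catenin/Tcf reporter and 5 ng pRL-SV40. Graded compound concentrations were then added for 24 h. Firefly activity was read with a dual-luciferase system and normalized to Renilla. Significance was tested against DMSO control.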

Series [10] concerns the target T1, ATP-dependent translocase ABCB1. Kind of series: Inhibition of P-gp activity in human paclitaxel-resistant A549 cells potentiation of 2.5 uM gefitinib-induced cytotoxicity at 0.05 uM by SRB assay. The following applies: a549, 0.05 µM. It counts as cell-based. The method, boiled down: as §3
Series [11] relates to A549. Kind of series: Antitumor activity against paclitaxel-resistant human A549 cells xenografted in athymic nu/nu BALB/c mouse assessed as inhibition of tumor growth at 5 mg/kg, ip administered 35 days post-implantation 3 times a week relative to control. Particulars: 840 h, route intraperitoneal, read-out: TGI. It counts as functional. In outline: as §1
In series [12] the test system is A549. Kind of series: Cell cycle arrest in human A549 cells assessed as accumulation at S phase at 200 nM after 24 hrs by flow cytometry (reference value: 13.38 %). It counts as functional.
The test system of another series is SK-HEP1. Kind of series: Cytotoxicity against human SKHEP1 cells after 72 hrs by SRB assay. It counts as functional, cell-based. The following applies: SK-HEP1, 72 h. The method, boiled down: as §2
The subject of series [13] is A549. Kind of series: Inhibition of MDR-1 gene expression in human paclitaxel-resistant A549 cells at 50 to 200 nM after 48 hrs by RT-PCR analysis. It counts as functional, cell-based. The method, boiled down:
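A549-Pa cells (1 × 10^5 per 100 mm dish) exposed for 48 h; RNA isolated with TRI reagent, 1 µg reverse-transcribed with AMV RT and oligo(dT)15. MDR-1 amplified with specific primers: 94 °C 4 min; 35 cycles of 94 °C 30 s, 55 °C 30 s, 72 °C 30 s; 72 °C 5 min. Products resolved on 2% agarose, SYBR Safe stained.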

Series [14] concerns A549. Kind of series: Cell cycle arrest in human A549 cells assessed as accumulation at sub-G1 phase at 100 nM after 24 hrs by flow cytometry (reference value: 1.40 %). It counts as functional.
In series [15] the test system is A549. Kind of series: Inhibition of AKT activation in human A549 cells assessed as reduction in c-myc protein expression at 50 to 400 nM after 24 hrs by Western blot analysis. It counts as cell-based. In outline:
as §4

Series [16] deals with T1, ATP-dependent translocase ABCB1. Kind of series: Inhibition of P-gp activity in human paclitaxel-resistant A549 cells potentiation of 10 uM paclitaxel-induced cytotoxicity at 0.2 uM by SRB assay. Particulars: a549, 0.2 µM. It counts as cell-based. In outline:
as §3

The subject of series [17] is A549. Kind of series: Cell cycle arrest in human A549 cells assessed as accumulation at S phase at 400 nM after 24 hrs by flow cytometry (reference value: 13.38 %). It counts as functional.
In series [18] the test system is A549. Nature of the series: Antitumor activity against human A549 cells xenografted in athymic nu/nu BALB/c mouse assessed as inhibition of tumor growth at 10 mg/kg, ip administered 35 days post-implantation 3 times a week relative to control. It counts as functional. Particulars: 840 h, route intraperitoneal, read-out: TGI. In outline:
as §1

For series [19], the target named is T1, ATP-dependent translocase ABCB1. Nature of the series: Inhibition of P-gp activity in human […] A549 cells potentiation of 10 uM paclitaxel-induced cytotoxicity at 0.2 uM by SRB assay. It counts as cell-based. The following applies: a549, 0.2 µM.
The subject of series [20] is A549. Nature of the series: Cytotoxicity against human A549 cells after 72 hrs by SRB assay. It counts as functional, cell-based. The following applies: A549, 72 h. In outline:
as §2

T1 sequence (P08183 whole entry): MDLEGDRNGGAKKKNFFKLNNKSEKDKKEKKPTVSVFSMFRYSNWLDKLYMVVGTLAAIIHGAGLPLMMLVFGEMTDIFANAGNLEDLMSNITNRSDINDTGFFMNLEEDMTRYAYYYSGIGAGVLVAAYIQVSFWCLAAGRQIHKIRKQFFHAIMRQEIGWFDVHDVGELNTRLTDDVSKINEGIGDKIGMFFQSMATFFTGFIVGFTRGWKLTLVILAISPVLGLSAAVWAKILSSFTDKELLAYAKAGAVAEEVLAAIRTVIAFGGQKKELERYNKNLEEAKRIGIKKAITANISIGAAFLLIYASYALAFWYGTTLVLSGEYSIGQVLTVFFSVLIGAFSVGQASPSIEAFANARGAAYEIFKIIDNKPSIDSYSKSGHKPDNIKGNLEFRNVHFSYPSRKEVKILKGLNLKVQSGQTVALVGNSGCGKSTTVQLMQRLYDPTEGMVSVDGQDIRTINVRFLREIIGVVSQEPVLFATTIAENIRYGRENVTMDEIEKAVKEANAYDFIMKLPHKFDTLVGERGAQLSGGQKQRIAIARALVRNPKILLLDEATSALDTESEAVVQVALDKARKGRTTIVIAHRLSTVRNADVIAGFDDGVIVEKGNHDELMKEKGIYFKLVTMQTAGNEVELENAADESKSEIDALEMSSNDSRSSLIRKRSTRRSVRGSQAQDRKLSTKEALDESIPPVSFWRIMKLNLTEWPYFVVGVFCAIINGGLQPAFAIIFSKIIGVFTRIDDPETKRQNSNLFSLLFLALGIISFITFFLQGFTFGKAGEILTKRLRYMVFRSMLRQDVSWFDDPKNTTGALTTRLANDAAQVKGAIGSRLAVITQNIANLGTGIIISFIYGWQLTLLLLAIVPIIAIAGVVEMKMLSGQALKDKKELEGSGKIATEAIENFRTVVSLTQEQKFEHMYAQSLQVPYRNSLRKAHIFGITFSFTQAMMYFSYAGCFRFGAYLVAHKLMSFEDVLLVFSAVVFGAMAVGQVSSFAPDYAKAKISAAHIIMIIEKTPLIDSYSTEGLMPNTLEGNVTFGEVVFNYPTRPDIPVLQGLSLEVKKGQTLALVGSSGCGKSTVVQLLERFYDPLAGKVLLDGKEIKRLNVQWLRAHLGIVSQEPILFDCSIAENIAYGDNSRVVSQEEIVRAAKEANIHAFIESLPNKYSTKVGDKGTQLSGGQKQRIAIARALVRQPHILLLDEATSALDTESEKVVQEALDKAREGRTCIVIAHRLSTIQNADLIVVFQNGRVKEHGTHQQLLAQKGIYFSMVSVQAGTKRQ

As for `COc1ccc2c3c(c4cc(OC)c(OC)cc4c2c1)C[C@@]1(CO)CCCN1C3`, the inhibition in vivo at 10 mg/kg in the series on A549 [1] is 54.8%; in the series with A549 [18] it was 60.7%. Besides, the IC50 in the series on A549 [2] stood at 200 nM; in the series with HCT-116, 60 nM; with SK-HEP1, 60 nM; with A549 [20], 120 nM. The Activity in series [3] is 37.1%; in the series with Mus musculus, “Non-toxic”; in [8], 28.7%; with A549 [12], 10.94%; in the series on A549 [14], 2.31%; in the series on A549 [17], 11.37%. The inhibition in vivo at 5 mg/kg came out at 54.9% in the series with A549 [4] and 38.4% with A549 [11]. The result in the series on A549 [5] was Active. The “fractional inhibitory concentration index (FICI)” value is reported as 0.523 in series [6], 0.653 in series [10], 0.413 in series [16] and 1.002 in [19]. Further, the inhibition result with A549 [7], in the series with A549 [13] and in the series on A549 [15] was “Active” in each case. In [9], the inhibition result was “Dose-dependent effect”.
